Measurements as given in ChEMBL document CHEMBL3112482, “Nonclassical antifolates, part 5. Benzodiazepine analogs as a new class of DHFR inhibitors: synthesis, antitumor testing and molecular modeling study” (Eur J Med Chem, 2014).

Key:
Type in all cases: functional
HOP-62 = assay: Growth inhibition of human HOP62 cells at 10 uM after 48 hrs; conditions: HOP-62, 48 h, read-out: GI
Method in brief: (§1)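 Single-dose primary screen in the NCI 60 human tumour cell line panel, run at the NCI facility. The panel covers nine subpanels: leukaemia, non-small cell lung, colon, CNS, melanoma, ovarian, renal, prostate and breast. Read-out was percent growth of treated cells, shown as a mean graph and reported as percent growth inhibition.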

[1] = Cytotoxicity against human prostate cancer cells at 10 uM after 48 hrs; conditions: Cancer cell lines
[2] = Growth inhibition of human SF539 cells at 10 uM after 48 hrs; conditions: SF-539, 48 h, read-out: GI
Method in brief: (§2)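 NCI 60-cell-line disease-oriented human tumor panel, single-dose primary screen at 10 µM. Data given as mean-graph percent growth of treated cells, reported as percent growth inhibition (GI %).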

KM12 = assay: Growth inhibition of human KM12 cells at 10 uM after 48 hrs; conditions: KM12, 48 h, read-out: GI; method in brief: as §1
UACC-62 = assay: Growth inhibition of human UACC62 cells at 10 uM after 48 hrs; conditions: UACC-62, 48 h, read-out: GI; method in brief: as §2
PC-3 = assay: Growth inhibition of human PC3 cells at 10 uM after 48 hrs; conditions: PC-3, 48 h, read-out: GI; method in brief: as §1
[3] = Growth inhibition of human UO31 cells at 10 uM after 48 hrs; conditions: UO-31, 48 h, read-out: GI; method in brief: as §2
[4] = Cytotoxicity against human melanoma cells at 10 uM after 48 hrs; conditions: Melanoma cell; method in brief: as §1
SF-268 = assay: Growth inhibition of human SF268 cells at 10 uM after 48 hrs; conditions: SF-268, 48 h, read-out: GI; method in brief: as §2
K562 = assay: Growth inhibition of human K562 cells at 10 uM after 48 hrs; conditions: K562, 48 h, read-out: GI; method in brief: as §1
[5] = Cytotoxicity against human renal cancer cells at 10 uM after 48 hrs; conditions: Cancer cell lines
[6] = Growth inhibition of human NCI-ADR-RES cells at 10 uM after 48 hrs; conditions: read-out: GI; method in brief: as §1
[7] = Cytotoxicity against human leukemia cells at 10 uM after 48 hrs; conditions: Leukemia cell
A549 = assay: Growth inhibition of human A549 cells at 10 uM after 48 hrs; conditions: A549, 48 h, read-out: GI; method in brief: as §1
OVCAR-3 = assay: Growth inhibition of human OVCAR3 cells at 10 uM after 48 hrs; conditions: OVCAR-3, 48 h, read-out: GI; method in brief: as §1
OVCAR-8 = assay: Growth inhibition of human OVCAR8 cells at 10 uM after 48 hrs; conditions: OVCAR-8, 48 h, read-out: GI; method in brief: as §1
CAKI-1 = assay: Growth inhibition of human CAKI-1 cells at 10 uM after 48 hrs; conditions: CAKI-1, 48 h, read-out: GI; method in brief: as §1
SNB-19 = assay: Growth inhibition of human SNB19 cells at 10 uM after 48 hrs; conditions: SNB-19, 48 h, read-out: GI; method in brief: as §2
[8] = Cytotoxicity against human non-small cell lung cancer cells at 10 uM after 48 hrs; conditions: Cancer cell lines; method in brief: as §1
NCI-H322M = assay: Growth inhibition of human NCI-H322M cells at 10 uM after 48 hrs; conditions: read-out: GI; method in brief: as §1
NCI-H23 = assay: Growth inhibition of human NCI-H23 cells at 10 uM after 48 hrs; conditions: NCI-H23, 48 h, read-out: GI; method in brief: as §1
[9] = Cytotoxicity against human colon cancer cells at 10 uM after 48 hrs; conditions: Cancer cell lines; method in brief: as §1
[10] = read-out: LC50 (the source's name)

Question: Which results are given for `COc1ccc(/C=C2\CCCc3c2nc(C)nc3-c2ccc(OC)c(OC)c2)cc1OC`?
Answer: inhibition of growth at 10 µM (HOP-62): 67.9%; GI50 [1]: 26.9 µM; LC50 [1]: > 100 µM; TGI [1]: > 100 µM; inhibition of growth at 10 µM [2]: 82.9%; inhibition of growth at 10 µM (KM12): 93.8%; inhibition of growth at 10 µM (UACC-62): 89.1%; inhibition of growth at 10 µM (PC-3): 68%; inhibition of growth at 10 µM [3]: 65.7%; GI50 [4]: 26.9 µM; TGI [4]: > 100 µM; CC50 [4, 10]: > 100 µM; inhibition of growth at 10 µM (SF-268): 80%; inhibition of growth at 10 µM (K562): 94.1%; CC50 [5]: 96.9 µM; GI50 [5]: 23.7 µM; TGI [5]: 98.7 µM; inhibition of growth at 10 µM [6]: 88.8%; GI50 [7]: 6.8 µM; LC50 [7]: > 100 µM; TGI [7]: 92.7 µM; inhibition of growth at 10 µM (A549): 82.1%; inhibition of growth at 10 µM (OVCAR-3): 97.1%; inhibition of growth at 10 µM (OVCAR-8): 96.9%; inhibition of growth at 10 µM (CAKI-1): 94.9%; inhibition of growth at 10 µM (SNB-19): 39.6%; GI50 [8]: 37.8 µM; TGI [8]: 90.2 µM; CC50 [8, 10]: > 100 µM; inhibition of growth at 10 µM (NCI-H322M): 52.6%; inhibition of growth at 10 µM (NCI-H23): 70.9%; GI50 [9]: 28.9 µM; TGI [9]: 88.9 µM; CC50 [9, 10]: > 100 µM
